Assay outcomes from PubChem BioAssay.
Sampled rows, rich in hits. Any-hit rate of the full collection: about 3.5%.
ERAP1 HTS inh – blocks human ERAP1 aminopeptidase activity; Q9NZ08; recombinant ERAP1, Leu-AMC fluorescence, 60 min; actives 0.15% (n = 340,000); inhibition, % at 10.7 µM;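 active means mean replicate inhibition of at least 30%, or all replicates individually reaching that 30% level; inactive means mean below 30% and not every replicate reaching it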;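 further: 0% = neutral control wells and 100% = L-leucinethiol positive control wells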
Target sequence (Q9NZ08 whole entry, looked up): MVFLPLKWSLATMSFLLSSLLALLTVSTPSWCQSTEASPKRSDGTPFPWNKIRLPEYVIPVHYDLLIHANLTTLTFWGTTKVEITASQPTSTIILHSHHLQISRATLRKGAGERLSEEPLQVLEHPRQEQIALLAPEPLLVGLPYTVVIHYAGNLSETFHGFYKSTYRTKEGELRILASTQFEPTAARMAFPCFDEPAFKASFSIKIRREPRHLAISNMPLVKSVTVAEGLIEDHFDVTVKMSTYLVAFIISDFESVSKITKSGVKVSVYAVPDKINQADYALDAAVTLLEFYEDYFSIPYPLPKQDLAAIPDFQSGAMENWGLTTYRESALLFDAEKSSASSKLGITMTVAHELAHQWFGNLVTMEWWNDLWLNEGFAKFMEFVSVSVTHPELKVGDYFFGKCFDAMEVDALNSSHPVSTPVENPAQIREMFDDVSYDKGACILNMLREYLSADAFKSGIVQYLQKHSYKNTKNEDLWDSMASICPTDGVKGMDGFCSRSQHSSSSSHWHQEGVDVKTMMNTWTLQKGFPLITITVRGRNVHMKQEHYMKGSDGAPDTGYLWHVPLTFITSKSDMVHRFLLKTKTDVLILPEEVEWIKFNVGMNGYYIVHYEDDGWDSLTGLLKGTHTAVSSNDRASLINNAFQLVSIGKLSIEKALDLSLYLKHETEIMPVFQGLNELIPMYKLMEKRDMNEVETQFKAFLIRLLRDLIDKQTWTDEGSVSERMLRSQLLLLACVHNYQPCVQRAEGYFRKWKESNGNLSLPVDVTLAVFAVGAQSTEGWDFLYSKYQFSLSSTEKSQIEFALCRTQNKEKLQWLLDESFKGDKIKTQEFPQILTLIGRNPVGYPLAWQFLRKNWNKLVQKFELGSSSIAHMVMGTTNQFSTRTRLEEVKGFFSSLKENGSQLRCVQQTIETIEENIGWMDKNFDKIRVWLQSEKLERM
esBAF inh – SWI/SNF esBAF complex inhibition | mouse ES cells, Bmi1-luciferase knock-in reporter, 24 h; 100% = twice the neutral-well signal | reporter increase, % at 12.5 µM | actives 2% (n = 350,000); in the data active means activation above about 40%; inconclusive means no clear call, values can overlap the other calls;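 further: 0% = median of the plate's neutral control wells and 100% = double that signal; a rise in the Bmi1 reporter signal indicates esBAF inhibition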
Env fusion inh – blocks HIV Env-driven cell-cell fusion; actives 1.1% (n = 360,000); inhibition, % at 12.3 µM; HeLa-JRFL Env/CEM21 cell fusion, luciferase;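 active means mean replicate inhibition score of at least 50 and every replicate individually at or above 50; inconclusive means only one of the two criteria met; inactive means mean below 50 and not all replicates reaching 50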;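 further: 0% = plate neutral controls and 100% = maraviroc near 300 nM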
Cneo AK release – Cryptococcus neoformans lysis via adenylate kinase release; C. neoformans lysis, adenylate kinase release luminescence, 4 h; normalised: neutral wells 0, clomiphene wells 100; lysis activity, % at 15 µM; actives 0.2% (n = 360,000); AID 651654;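 active means mean lysis activity across replicates of at least 80%, whatever share of replicates individually reach that level; inactive means mean lysis activity below 80%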
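Material: C. neoformans cells; Schedule: 4 h static compound exposure, 37 °C, read 1 h post-reagent; Measured by: adenylate kinase release luminescence; Read-out: signal increase indicating cell lysis; Controls: Clomiphene as positive lysis control.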
Wnt act – activators of Wnt/beta-catenin signaling; Wnt/beta-catenin reporter cell assay, activator, plate reader; activation, % at 9.35 µM; actives 1.2% (n = 300,000); in the data active means activation above about 30%, passing the limit was not always enough; inconclusive means no clear call, values can overlap the other calls;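 further: 0% = neutral control wells and 100% = positive control wells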
MITF TRPM1 HTS – activators of MITF-driven TRPM1 promoter activity in SK-MEL-5 cells; SK-MEL-5 TRPM1-promoter luciferase, 24 h; % of positive control, neutral wells = 0; activation, % at 12.5 µM; actives 0.75% (n = 300,000);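 active means mean activation of at least 80% with every replicate also reaching 80%; inconclusive means mean reaches 80% but some replicate falls short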;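 further: 0% = neutral control wells and 100% = parthenolide positive control wells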
An asterisk follows results filed as active; ? = inconclusive; . = no result shown; [ ] = another dose, or the depositor's remark.

SMILES	ERAP1 HTS inh	esBAF inh	Env fusion inh	Cneo AK release	Wnt act	MITF TRPM1 HTS
CC1CCCCC12NC(=O)N(CC(=O)NCc1cccs1)C2=O (stereo unspecified)	-1	3	-24	0	-2	.
CCCCCCOC(=O)C[N+](C)(C)CCOC1CC2CCC1(C)C2(C)C (stereo unspecified)	.	5	-80	3	.	.
Cc1ccc(CNC(=O)C2(S(=O)(=O)c3ccccc3)CC=CC2)cc1	.	73*	.	-3	.	74
C[C@H]1CN([C@@H](C)CO)C(=O)c2cc(NC(=O)Cc3ccccc3)ccc2O[C@H]1CN(C)C(=O)Nc1ccc2c(c1)OCO2	.	71*	3[16.7 µM]	-2	.	.
C[C@@H]1CN([C@@H](C)CO)C(=O)c2cc(NC(=O)Nc3ccccc3)ccc2O[C@H]1CN(C)Cc1ccncc1	-1	-4	2[16.7 µM]	60	.	.
CN1CCN(C(=O)C[C@H]2C[C@H]3c4cc(NC(=O)c5cccnc5)ccc4O[C@H]3[C@@H](CO)O2)CC1	.	-3	-2[16.7 µM]	-2	.	.
CCCCc1nc2cc(C(=O)N(C)C3CCOCC3)ccc2o1	-4	94*	-154	1	?	77
COc1ccc(/C=N/NC(=O)c2ccccc2O)cc1Cn1cc(Cl)cn1	.	19	.	0	.	-6
Cc1cccc(C)c1Nc1nc2ccccc2o1	1	-2	-34	48	-4	-6
O=C(Nc1ccccc1O)c1c(O)c2c([nH]c1=O)CCCC2	4	85*	-90	-7	-2	27
Cc1cc(C(=O)Nc2cccc3c2O[C@H](CN(C)Cc2ccncc2)[C@@H](C)CN([C@@H](C)CO)C3=O)n(C)n1	5	2	.	53	.	.
COc1ccc(NC(=O)c2ccc(-c3csc(C)n3)cc2)cc1	1	41*	9	1	6	.
c1ccc(CSc2nc3ccccc3[nH]2)cc1	.	-29	-263	-8	68*	111*
O=C(C[C@H]1C=C[C@H](NC(=O)Nc2cc(F)ccc2F)[C@@H](CO)O1)NCCCN1CCOCC1	-2	-7	21[16.7 µM]	121*	.	.
Cc1csc2ncnc(N3CCN(S(=O)(=O)c4cccc(C(F)(F)F)c4)CC3)c12	2	-24	57*	-6	1	-4
CCS(=O)(=O)Nc1ccc2c(c1)C(=O)N(C)[C@@H]1CC[C@H](CC(=O)NC)O[C@@H]1CO2	0	2	-17[16.7 µM]	-4	.	.
COc1cc(C#Cc2ccc3cc(CCO)oc(=O)c3c2)cc(OC)c1	-2	58*	-120	0	38*	144*
Cc1ccccc1-c1ccc([C@@H]2[C@@H](CO)N3CCCCN(S(=O)(=O)c4ccc(F)cc4)C[C@@H]23)cc1	.	-1	.	-5	.	.
CCOCCCNC(=O)c1ccc(Br)cc1	.	23	-46	1	15	7
O=c1[nH]c(SCc2nc3c(cnn3-c3ccccc3)c(=O)[nH]2)nc2ccccc12	.	44*	.	0	-2	20
C[C@@H]1CN([C@H](C)CO)C(=O)Cc2cc(NS(=O)(=O)c3ccc(Cl)cc3)ccc2O[C@@H]1CN(C)Cc1ccc(C(=O)Nc2ccccc2N)cc1	1	.	.	.	.	.
Cc1cc(C(=O)CN2C(=O)NC3(CCCCC3)C2=O)c(C)n1C	-1	14	-3	-1	5	29
O=C(N/N=C/c1ccc(OC(F)F)cc1OC(F)F)c1ccc(Br)cc1	.	.	-8	-1	0	19
CCOc1ccc2nc(NC(=O)C3CCCO3)sc2c1 (stereo unspecified)	5	39	-32	0	0	74
NC(=O)c1sc2nc3c(c(-c4ccco4)c2c1N)CCCC3	3	-12	57*	-1	-4	13
C[C@H](CO)N1C[C@H](C)[C@H](CN(C)C(=O)Cc2ccccn2)Oc2ncc(C#C[C@@H](C)O)cc2C1=O	0	-3	-5[16.7 µM]	2	.	.
CC(C)(C)c1nnc(NC(=O)COc2ccc3c(c2)OCO3)s1	-6	69*	-42	1	-2	85*
